Assay results of several laboratories.
Lines come from different studies, so protocols differ.
Target: Cyclin-dependent kinase 17 (CDK17, Homo sapiens, UniProt Q00537)

CC1CCCN1c1nccc(-c2cnn3ncccc23)n1 (stereo not drawn) — remaining binding (binding; 1 µM): 100%
CN1CCN(c2cnc3c(C4CCN(C(=O)c5ccc(OC(F)(F)F)cc5N)CC4)ncnc3c2)CC1 — remaining binding (cell-free assay; competition with immobilised ligand; 1 µM): 93%
CNC(=O)[C@@H]1CC[C@@H](n2c(-c3ccc4cnccc4c3)nc3ccc(C(=O)NCc4cccc(C(N)=O)c4)cc32)C1 — remaining binding (binding; competition with immobilised ligand; 1 µM): 93%
Nc1ncc2c(n1)-c1c([nH]c3ccc(C#CC4CC4)cc13)CCCC2 — remaining binding (binding; competition with immobilised ligand; 1 µM): 85%
O=C(Nc1c[nH]nc1C(=O)NC1CCNCC1)c1cc(F)cc(F)c1 — remaining binding (binding; competition with immobilised ligand; 1 µM): 20%
COc1ccnn2ncc(-c3ccnc(N(C)C)n3)c12 — remaining binding (binding; 1 µM): 100%
COc1cnc(Nc2cccc(S(N)(=O)=O)c2)nc1N1CCN(c2ccccc2)CC1 — remaining binding (binding; competition with immobilised ligand; 1 µM): 100%
Cc1cnn2ncc(-c3ccnc(N(C)C)n3)c2c1 — remaining binding (binding; 1 µM): 100%
C[C@@H]1CN(c2cc(-c3n[nH]c4ccc(OC5(C)CC5)cc34)ncn2)C[C@H](C)O1 — remaining binding (cell-free assay; competition with immobilised ligand; 0.1 µM): 89%
O=C(c1ccc(Nc2ncc(Cl)c(-c3cc4ccccc4s3)n2)cc1)N1CCC(N2CCCC2)CC1 — remaining binding (binding; competition with immobilised ligand; 1 µM): 0%
C[C@H](NC(=O)c1cnc2n1[C@](C)(Cc1ccc(C#N)cc1)C(=O)N2c1cc(Cl)c(F)c(Cl)c1)C(=O)NC1(c2ccccn2)CC1 — remaining binding (cell-free assay; competition with immobilised ligand; 1 µM): 100%
CN(C)c1nccc(-c2cnn3ncccc23)n1 — remaining binding (binding; 1 µM): 100%
C=CC(=O)N1CCC(C(=O)NCC(=O)N2CCN(c3nc(-c4cnc(N)nc4C(F)F)nc(N4CCOCC4)n3)CC2)CC1 — remaining binding (binding; competition with immobilised ligand; 1 µM): 89%
Cc1cnc(Nc2ccc(C(=O)N3CCC(N4CCCC4)CC3)cc2)nc1-c1cc2ccccc2s1 — remaining binding (binding; competition with immobilised ligand; 1 µM): 9.2%
COc1ccc2c(c1)O[C@H](c1ccc(OC)c(OC)c1)C[C@@H]2NC(=O)C1(c2ccc3c(c2)OC(F)(F)O3)CC1 — remaining binding (cell-free assay; competition with immobilised ligand; 1 µM): 100%
c1cnn2ncc(-c3ccnc(N4CCC45COC5)n3)c2c1 — remaining binding (binding; 1 µM): 87%
COc1ncc2cc3ccccc3nc2c1C#N — remaining binding (cell-free assay; competition with immobilised ligand; 5 µM): 100%
CC1=C(C#N)[C@@H](c2ccc3[nH]nc(C)c3c2)C(C#N)=C(c2ccc(Cl)cc2)N1 — remaining binding (cell-free assay; competition with immobilised ligand; 1 µM): 87.2%
N[C@H]1CCN(c2nccc(-c3cnn4ncccc34)n2)C1 — remaining binding (binding; 1 µM): 100%
COc1cccc(CNC(=O)c2nc3scc(COCc4ccc(C(=O)O)cc4)c3c(=O)[nH]2)c1 — remaining binding (cell-free assay; competition with immobilised ligand; 1 µM): 87.8%
O=C(c1ccc(Nc2ncc(Cl)c(-c3ccc(Cl)s3)n2)cc1)N1CCC(N2CCCC2)CC1 — remaining binding (binding; competition with immobilised ligand; 1 µM): 1.8%
